Results collected from several papers.
Target: NUAK family SNF1-like kinase 1 (NUAK1, Homo sapiens, UniProt O60285)
Sequence (O60285 1-661, as in one of the studies): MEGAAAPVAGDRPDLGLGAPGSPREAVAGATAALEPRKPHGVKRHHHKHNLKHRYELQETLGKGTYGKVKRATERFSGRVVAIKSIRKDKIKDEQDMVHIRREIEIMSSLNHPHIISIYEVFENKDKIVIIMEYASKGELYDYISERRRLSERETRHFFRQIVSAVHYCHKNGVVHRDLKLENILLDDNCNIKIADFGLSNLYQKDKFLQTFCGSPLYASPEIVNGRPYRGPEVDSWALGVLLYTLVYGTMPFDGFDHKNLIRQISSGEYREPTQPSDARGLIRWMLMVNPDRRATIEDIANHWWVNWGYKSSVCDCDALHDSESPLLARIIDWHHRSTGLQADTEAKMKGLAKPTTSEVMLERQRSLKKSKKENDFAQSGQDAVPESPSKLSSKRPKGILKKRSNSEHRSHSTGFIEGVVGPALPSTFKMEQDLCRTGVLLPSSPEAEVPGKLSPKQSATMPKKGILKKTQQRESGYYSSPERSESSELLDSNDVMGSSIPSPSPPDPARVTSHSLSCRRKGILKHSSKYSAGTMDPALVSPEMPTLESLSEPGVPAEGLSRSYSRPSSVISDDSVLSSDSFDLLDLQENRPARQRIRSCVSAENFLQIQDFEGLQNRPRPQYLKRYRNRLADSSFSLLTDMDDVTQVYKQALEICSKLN

COc1ncc2cc3ccccc3nc2c1C#N  remaining binding (cell-free assay; competition with immobilised ligand; 5 µM): 87%
O=C(NCC1CCOCC1)c1n[nH]cc1NC(=O)c1c(F)cccc1F  remaining binding (binding; competition with immobilised ligand; 1 µM): 100%
CN(C)c1ncc(F)c(-c2cnn3ncccc23)n1  remaining binding (binding; 1 µM): 100%
COc1cnc(Nc2cccc(S(N)(=O)=O)c2)nc1N1CCN(c2ccccc2)C(=O)C1  remaining binding (binding; competition with immobilised ligand; 1 µM): 86%
Cc1cnc(Nc2ccc(C(=O)N3CCC(N4CCCC4)CC3)cc2)nc1-c1cc2ccccc2s1  remaining binding (binding; competition with immobilised ligand; 1 µM): 2.7%
O=C(NCc1ncc(C(F)(F)F)cc1Cl)c1ccc2c(c1)C1(CCS(=O)(=O)CC1)[C@H](C1CC1)N2S(=O)(=O)c1ccc(F)cc1  remaining binding (cell-free assay; competition with immobilised ligand; 1 µM): 83%
CC1CCCN1c1nccc(-c2cnn3ncccc23)n1 (stereo not shown)  remaining binding (binding; 1 µM): 89%
CCCCN(CCCC)C(=O)CN1C[C@@H](c2cc(OC)c3c(c2)OCO3)[C@H](C(=O)O)[C@H]1CC(C)(C)CCC  remaining binding (cell-free assay; competition with immobilised ligand; 1 µM): 82.4%
c1cncc(-c2cccc(Nc3nccc(NC4CCCCC4)n3)c2)c1  remaining binding (binding; competition with immobilised ligand; 10 µM): 16%
C[C@@H]1CCN(c2nccc(-c3cnn4ncccc34)n2)C1  remaining binding (binding; 1 µM): 93%
CCC(=N\O)/C(C)=C/c1ccc(F)cc1  remaining binding (cell-free assay; competition with immobilised ligand; 1 µM): 100%
O=C(c1ccc(Nc2ncc(Cl)c(-c3cc4ccccc4s3)n2)cc1)N1CCC(N2CCCC2)CC1  remaining binding (binding; competition with immobilised ligand; 1 µM): 2.6%
c1cnn2ncc(-c3ccnc(N4CCC45COC5)n3)c2c1  remaining binding (binding; 1 µM): 100%
Cn1cc(Cl)c2c(Oc3c(F)cc(Nc4cc(Cl)nc(N)n4)cc3F)ccnc21  remaining binding (cell-free assay; competition with immobilised ligand; 0.1 µM): 96%
O=C(NCCCN1CCOCC1)c1ccc(Nc2nccc(-c3cc4ccccc4s3)n2)cc1  remaining binding (binding; competition with immobilised ligand; 1 µM): 13%
O=C1CCc2cc(Nc3cc(OC4CCOCC4)c([N+](=O)[O-])cc3Cl)ccc2N1  remaining binding (cell-free assay; competition with immobilised ligand; 1 µM): 100%
N[C@@H]1CCN(c2nccc(-c3cnn4ncccc34)n2)C1  remaining binding (binding; 1 µM): 44%
C[C@H](c1ccnc(Nc2nc3ccc(-c4cc(N(C)C)ncn4)cc3[nH]2)c1)N1CCN(C(=O)CC(F)(F)F)CC1  remaining binding (cell-free assay; competition with immobilised ligand; 0.1 µM): 93%
CN(C)c1nccc(-c2cnc3ncccn23)n1  remaining binding (binding; 1 µM): 98%
